High-throughput results as filed in PubChem.
TRPC6 activator = activates the mouse TRPC6 cation channel. Q61143. HEK293-TRPC6 membrane potential dye fluorescence; hits give high values. B-score at 10 µM. hit rate 0.13% among 310,000. AID 2550;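 active = B-score of the integrated fluorescence ratio above library mean plus 3 SD, and starting fluorescence ratio within library mean plus 5 SD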;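 also: higher score means more depolarization so channel activation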
TRPC4 act = TRPC4 (mouse) channel activation; Q9QUQ5; HEK293 TRPC4beta/mu-opioid, Fluo4 calcium fluorescence; hits give high values; B-score at 10 µM; hit rate 0.49% among 310,000;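 active = B-score above 5 SD of library B-scores, and initial fluorescence ratio not above library mean plus 5 SD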;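 also: positive B-score marks a calcium rise read as TRPC4 activation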
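Material: HEK293 stable line with TRPC4beta plus mu-opioid receptor; technique: Fluo4 calcium-sensitive dye fluorescence, kinetic, 1 Hz baseline; timing: Fluo4 dye loading 45 min at room temperature, 110 s recording; controls: assay buffer as low control, maximal DAMGO as high control; read-out: integrated baseline-normalised fluorescence ratio, converted to per-well B score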
TRPC6 inh = blocks the mouse TRPC6 cation channel | AID 2553 | B-score at 10 µM | hit rate 1.1% among 310,000 | HEK293-TRPC6, membrane potential dye, ACh-evoked depolarization; hits give low values;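 active = B-score under library mean minus 3 SD, initial fluorescence not abnormally high, positive integrated signal ratio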;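 also: B-score derived from integrated fluorescence ratio over the kinetic read; more negative B-score means stronger inhibition of depolarization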
TRPC4 block = blocks the mouse TRPC4 cation channel. Q9QUQ5. B-score at 10 µM. hit rate 0.39% among 300,000. HEK293 TRPC4beta/mu-opioid, DAMGO-evoked Fluo4 calcium flux; hits give low values;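 active = B-score over 3 SD under the library average, no early fluorescence shift, positive overall ratio signal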
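Assay system: Stable TRPC4beta/mu-opioid receptor HEK293 cells | Reagent: DAMGO in two steps, submaximal then maximal | Compound dosing: Single concentration per test compound | Signal: Fluo4 Ca2+ flux fluorescence | Evaluation: Per-well B score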
TRPC4 PAM = allosterically enhances the mouse TRPC4 cation channel; Q9QUQ5; HEK293 TRPC4beta/mu-opioid, DAMGO EC20, Fluo-4 Ca2+ flux; hits give high values; B-score at 10 µM; hit rate 0.42% among 310,000; AID 2227;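 active = B-score of calcium response area above 5 SD of library B-scores, with initial fluorescence ratio within 5 SD of library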
Large screens that a line does not name were inactive. Hits are enriched below; roughly 2.3% of the tested compounds scored in any of these assays.

COc1ccc(-c2nc(CN3CCC(C(=O)NC4CCCC4)CC3)c(C)o2)cc1OC	TRPC4 act 101
CCCCN(CC)CCCNC(=O)c1ccc(CS(=O)(=O)c2ccccc2C)o1	TRPC4 act 68
COc1ccc(C2=NOC(Cn3c(Cc4ccc(Cl)cc4)nc4c3c(=O)n(C)c(=O)n4C)C2)cc1 (stereo not given)	TRPC4 PAM 10
CN1CCN(Cc2cc(=O)oc3cc4c(cc23)CCC4)CC1	none
CCSc1nnc([C@H](Cc2c[nH]c3ccccc23)NC(=O)OC(C)(C)C)o1	TRPC4 PAM 17
CCOC(=O)C1(CCc2ccccc2)CCN(Cc2nccn2CC)CC1	none
Cc1ccc(C)c(N2CCN(C(=O)C3CCCN(c4ncnc5c4nc4n5CCCCC4)C3)CC2)c1 (stereo not given)	TRPC4 PAM 15
Nc1cc2c3c(cccc3c1)C(=O)N(CCN1CCCC1)C2=O	none
CCc1ccc2c(c1)C1(NN=C(c3ccc(C)cc3)S1)C(=O)N2 (stereo not given)	none
CCOc1ccccc1CN1CCNC(=O)C1CC(=O)NCCc1ccccn1 (stereo not given)	TRPC4 act 88
CCOC(=O)[C@@H]1[C@H]2COc3ccccc3[C@@H]2N2C(=O)N(c3ccccc3)C(=O)[C@]12C	none
Cc1c(CCC(=O)O)c(=O)oc2cc(OCc3ccccc3Br)ccc12	none
O=C(NCc1nnc2c(C(F)(F)F)cc(Cl)cn12)c1ccc2c(c1)OCO2	none
CCOC(=O)C1(CCc2ccccc2)CCN(Cc2ccc(O)cc2)CC1	TRPC4 act 49, TRPC4 block -6
Cn1c(CC(=O)Nc2ccccc2Cl)nnc1SCC(=O)NC1=NCCS1	none
CC(C)C(NC(=O)c1ccco1)C(=O)NCC(c1ccco1)N(C)C (stereo not given)	none
Cc1cc(C)c(CN2CCN(Cc3ccc(C)o3)C(CCO)C2)c(-n2cccn2)c1 (stereo not given)	TRPC4 act 77
Fc1ccc(C(c2nnnn2Cc2cccs2)N2CCN(C3CCCC3)CC2)cc1 (stereo not given)	none
CCCCS(=O)(=O)N1CCCC(C(=O)NCC2CCCO2)C1 (stereo not given)	TRPC4 act 85
CCN1CCN(Cc2c(C)[nH]c3ccc(OC)cc3c2=O)CC1	TRPC4 PAM 15
Cc1cc(NCCCN(C)C)n2c(nc3ccccc32)c1C#N	none
COc1ccc(CNCCC(c2ccccc2)C2CCOC(C)(C)C2)cc1 (stereo not given)	TRPC4 act 60
CC1CN(C(=O)c2ccc(NS(=O)(=O)c3ccc(C(C)(C)C)cc3)cc2)CC(C)O1 (stereo not given)	TRPC4 act 89
O=C(CC1C(=O)NCCN1C(=O)Nc1ccccc1)Nc1cc(Cl)cc(Cl)c1 (stereo not given)	TRPC4 PAM 16
CCOCCCNC(=S)N1CCCN(c2nc3cc(C)c(C)cc3cc2C#N)CC1	none
O=C(NC1CCN(Cc2ccccc2)CC1)C1CCCN(S(=O)(=O)c2cccc3nonc23)C1 (stereo not given)	TRPC4 PAM 10
Cc1ccc(S(=O)(=O)/N=C2/NC(=O)/C(=C/c3ccc(Br)o3)S2)cc1	none
CNS(=O)(=O)c1cccc(C(=O)OCC(=O)C23CC4CC(CC(C4)C2)C3)c1	none
OC1(c2cccs2)CN(c2ccc(Cl)cc2)C2=[N+]1CCCC2 (stereo not given)	TRPC4 block -6
CS(=O)(=O)N1CCN(c2ccc([N+](=O)[O-])c(NCc3cccnc3)c2)CC1	none
CCOC(=O)c1ccc(S(=O)(=O)N2CCN(CC(O)COc3ccc(C#N)cc3)CC2)cc1 (stereo not given)	none
O=C1/C(=C/c2ccc(F)c(F)c2)CSc2sccc21	none
CN(C)CCOC(=O)C1(c2ccccc2)CCOCC1	TRPC4 PAM 11
O=C(NCCc1ccccc1)c1cnc2ccccc2n1	TRPC4 PAM 16
CCOc1ccc(CSC(=N)N)cc1[N+](=O)[O-]	TRPC4 act 77
C#CCOCCOCCOCCNc1nc(N2CCN(C(=O)[C@H]([C@@H](C)CC)n3cc([C@@H](N)CO)nn3)CC2)nc(N2CCN(C(=O)[C@H]([C@@H](C)CC)n3cc([C@@H](N)Cc4ccc(O)cc4)nn3)CC2)n1	none
c1ccc(-c2nc(NCc3cccnc3)c3ccccc3n2)cc1	TRPC4 block -6
COc1ccc(N=C2SC(C(=O)Nc3ccc(OC)cc3)CC(=O)N2CCN2CCOCC2)cc1 (stereo not given)	none
CCOc1ccc(N2C(=O)C3C(c4ccc(O)cc4)NC(CCSC)(C(=O)OC)C3C2=O)cc1 (stereo not given)	none
CCOc1ccccc1CN1CCNC(=O)C1CC(=O)N(C)CCC1CCOCC1 (stereo not given)	none
Cn1c(CSCc2ccc(Cl)c(Cl)c2)n[nH]c1=S	none
O=C1N=C(N2CCCC2C(=O)O)S/C1=C\c1ccco1 (stereo not given)	none
CCOC(=O)c1ccccc1NC(=O)COC(=O)CN1C(=O)C2CC=CCC2C1=O (stereo not given)	none
CC(=O)Nc1ccc(NC(=O)C2CCN(C(=O)C3CC(=O)N(c4ccc(C)cc4)C3)CC2)cc1 (stereo not given)	none
COc1cccc(N=Nc2c(N)[nH][nH]c2=O)c1	TRPC4 PAM 14
Cc1cc(C)nc(/N=C(\N)Nc2ccccc2-c2ccccc2)n1	TRPC4 block -6
COc1cccc(CNCc2ccccn2)c1OC	TRPC4 act 63, TRPC4 block -6
CCOc1ccc(S(=O)(=O)NC(C)(C)C)cc1-c1nc2c(C(C)(C)C)nn(C)c2c(=O)[nH]1	TRPC4 PAM 11
CC(=O)N[C@@H](Cc1c[nH]c2ccccc12)C(=O)NCCc1ccc(S(N)(=O)=O)cc1	none
CCC(=O)N1CCN(c2ccc(NC(=O)COc3ccccc3[N+](=O)[O-])cc2)CC1	none
Cc1onc(-c2ccccc2)c1C(=O)NNC(=S)NC(=O)c1ccc2c(c1)OCO2	TRPC4 act 79
COc1ccc(C(CNC(=O)c2ccccc2SC)N(C)C)cc1 (stereo not given)	TRPC4 act 88
CC1(C(=O)OCc2cc(=O)n3cc(Br)ccc3n2)CC1(Cl)Cl (stereo not given)	TRPC4 PAM 15
CCOC(=O)C1=C(C)N(C)C(=S)NC1c1ccccc1Cl (stereo not given)	none
Cc1[nH]c2ccccc2c1C(=O)CSc1ccc(Cl)cc1	none
CN(C)CCNc1c2c(nc3nnnn13)CCCC2	TRPC4 act 44
CC1=C(C(=O)NCc2ccccc2)C(c2cc(Br)cc(Br)c2OC(C)C)NC(=O)N1 (stereo not given)	TRPC4 PAM 17
Cc1cccc2nc(CSc3ccc(Cl)cc3)cn12	TRPC4 block -8
O=[N+]([O-])c1ccc(CN2CCCCCC2)cc1	none
COC(=O)CN1C(=S)N(c2ccc(Cl)cc2)C(=O)C1CC(=O)Nc1ccc(F)cc1 (stereo not given)	none
O=[N+]([O-])c1ccc(S(=O)(=O)N2CCN=C2SCc2ccc(F)cc2)cc1	none
CCC(C)C1Nc2ccc(C(=O)NCCc3ccc(OC)c(OC)c3)cc2NC1=O (stereo not given)	none
CCCNC(=O)CN1CCN(c2cc3ccccc3c(Cl)n2)CC1	none
OCC[C@@H]1C[C@H](O)[C@@H](O)[C@@]2(CCc3ccccc3CO2)O1	none
O=C(c1ccc(Cn2cnnn2)cc1)N1CCCC(Nc2ccc(F)c(F)c2)C1 (stereo not given)	none
